# Source: PubChem BioAssay
# A selection: hits, their analogues and other compounds. The true share with any hit is near 2.2%.
# BaF3 tox = parental Ba/F3 cell viability inhibition, counter-screen for JAK2V617F inhibitor project, murine pro-B, CellTiter-Glo luminescence | 1.1% of 220,000 active | inhibition, % at 5.6 µM | CellTiter-Glo ATP luminescence;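 active = inhibition above a per-campaign cutoff, the mean inhibition of all tested compounds plus 3 SD, cut at about 27% in these data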;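 note: 0% = DMSO wells and 100% = JAK Inhibitor I control wells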
# b-catenin transl = modulators of beta-catenin nuclear translocation, primary screen, imaging, HeLa cells, immunofluorescence, high-content; nuclear translocation activity, % at 5 µM; AID 1665, 2009; 0.3% of 190,000 active;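 active = nuclear translocation activity above 50% at 5 µM, with a well cell count of 50 or more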;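 note: per-cell ratio of nuclear to cytoplasmic median beta-catenin stain intensity; plate controls were DMSO negative control for no effect and GSK-3 inhibitor IX positive control for full effect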
#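 System: Human HeLa cells, endogenous beta-catenin | Compound dosing: 5 µM primary, 0.02–20 µM confirmation | Timing: 24 h compound exposure at 37°C, 5% CO2 | Measured by: Fluorescence imaging of beta-catenin antibody stain plus DAPI | Read-out basis: % activation of per-cell nuclear versus cytoplasmic median beta-catenin signal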
# APP 5UTR inh = inhibitors of APP translation via 5'UTR reporter, primary screen, APP 5'UTR luciferase, SH-SY5Y cells; SH-SY5Y APP 5'UTR-luciferase reporter, luminescence; inhibition, % at 2 µM; 0.82% of 190,000 active;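 active = inhibition above a set limit, derived from the sample mean plus 3 SD, cut at about 45% in these data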
# IEC-6 tox = cytotoxicity in IEC-6 intestinal epithelial cells, primary screen, cytotoxicity control for KLF5 inhibitor project, cell-based, luminescence | IEC-6 cytotoxicity, luminescence viability | inhibition, % at 5 µM | 0.78% of 290,000 active | AID 1825, 2009; in the data active = inhibition above about 22%;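 note: 0% = plate median of test compound wells and 100% = cytotoxic reference compound wells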
# MT stabilizer = microtubule stabilizers in HeLa cells, primary screen, imaging, high-content imaging | HeLa tubulin immunostaining HCS, 24 h; share of cells brighter than vehicle mean+2SD | % tubulin-high responders, % at 10 µM | 0.83% of 200,000 active | AID 2205, 2009;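 active = plate Z-score above 3 for both tubulin-high and condensed-nucleus cell shares, with cell loss under 80%, at 10 µM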;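 note: anti alpha tubulin signal scored within the nucleus-defined area of each cell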
# Ba/F3 V617F tox = reduced viability of JAK2V617F-dependent Ba/F3 cells, primary screen, JAK2V617F inhibitor project, cell-based, Ba/F3 EpoR-JAK2V617F, luminescence; 1.1% of 220,000 active; ATP luminescence; inhibition, % at 5.6 µM;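 active = inhibition above the campaign mean plus 3 SD over all tested compounds, cut at about 24% in these data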;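 note: cytokine-independent growth of Ba/F3 cells driven by EpoR plus mutant JAK2; 0% = DMSO-treated cells and 100% = JAK inhibitor I control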
# Numbers without * were called inactive; / = no result given.
SMILES,BaF3 tox,b-catenin transl,APP 5UTR inh,IEC-6 tox,MT stabilizer,Ba/F3 V617F tox
O=C(N/N=C/c1ccc(-c2ccccc2Cl)o1)c1ccccc1,6,/,-30,8,32*,2
COc1cccc(N(C(=O)c2snc(C(N)=O)c2N)C(C(=O)NCC2CCCO2)c2ccc3ncccc3c2)c1 (centres undefined),/,/,/,6,/,/
CSCCOC(=O)C1=C(C)NC(=O)NC1c1ccc2c(c1)OCO2 (centres undefined),/,/,/,5,/,/
Cn1cccc1C(=O)/C(C#N)=C/c1ccc(F)cc1,/,/,/,-1,/,/
CSc1nc(C)cc(OCC(=O)N/N=C/c2ccccc2O)n1,8,94*,41,0,17*,-1
C/C(=C\C(=O)c1ccc(Cl)cc1)Nc1ccc(N2CCOCC2)cc1,28*,/,-9,6,1,33*
COC(=O)Cc1nnc(SCC(=O)Nc2ccccc2)c2ccccc12,/,/,/,-4,/,/
Nc1ccc(S(=O)(=O)c2ccccc2)nc1,/,/,/,-7,/,/
O=C(/C=C/c1ccccc1)Nc1cc(NC(=O)/C=C/c2ccccc2)cc(C(=O)O)c1,/,/,/,-4,/,/
COc1ccc(Nc2ncnc3c2cnn3-c2ccccc2)cc1OC,2,0,-10,-1,4,0
COc1cccc(-c2nn(C)c3sc(C(=O)N4CCN(c5ccccn5)CC4)cc23)c1,9,0,-25,5,13*,5
O=C(N/N=C\c1cc(Br)cs1)C1COc2ccccc2O1 (centres undefined),-1,1,33,1,43*,0
Cc1cc2nc(C)c(Cl)c(=O)n2[nH]1,-4,1,-5,2,6,-3
Cc1cc(Nc2ccc(Cl)cc2)n(-c2ccccc2)n1,2,-2,16,11,1,-2
O=S1(=O)CCC(NC(=S)NC2CCS(=O)(=O)C2)C1 (centres undefined),39*,-1,12,1,2,52*
O=C(Cn1nc(-c2ccccc2)c2ccccc2c1=O)Nc1ccc(O)cc1,-5,1,/,-1,/,-2
O=C(NC(Cc1ccccc1)C(=O)O)/C(=C/c1ccc(Br)cc1)NC(=O)c1ccc(Br)o1 (centres undefined),/,/,/,1,/,/
O=S(=O)(c1cc(-c2nnc(-c3ccc(Br)cc3)o2)ccc1Br)N1CCCCCC1,-3,-2,-6,-1,43*,-4
O=C(O)COc1ccc(NC(=O)C(c2ccccc2)c2ccccc2)cc1,/,/,/,1,/,/
Nc1ccc(Br)cc1-c1nc2ccccc2[nH]c1=O,100*,-4,-25,39*,2,66*
COc1ccc2nc(SCC(=O)NC3CCCCC3)[nH]c2c1,/,/,/,3,/,/
CCCCC[n+]1cccc2c3ccccc3ccc21,77*,3,16,14,4,100*
c1ccc(-c2cn(-c3ccccc3)c3[n+]2CCS3)cc1,63*,-1,-5,-2,2,69*
CCN1CCN(CCCNC(=O)c2ccc(NC(=O)C3=C(C)OCCS3)cc2)CC1,/,/,/,2,/,/
FC(F)Sc1ccc(-n2cc(-c3ccc(Cl)cc3)[n+]3c2CCC3)cc1,36*,0,4,2,2,25*
SMILES,BaF3 tox,b-catenin transl,APP 5UTR inh,IEC-6 tox,MT stabilizer,Ba/F3 V617F tox
N#Cc1ccccc1OCC(=O)NCC(c1cccs1)N1CCOCC1 (centres undefined),/,/,/,1,/,/
Cc1nn(C)c(C)c1CN(C)S(=O)(=O)c1ccc2ccccc2c1,46*,-2,47*,14,3,46*
O=C(/C=C/c1ccc(Cl)cc1)NC(=S)Nc1ccc(NC(=O)c2ccco2)cc1,-2,-1,81*,-2,5,-5
COc1ccc(CN2C[C@H](Cc3ccccc3)[C@@H](CC(=O)Nc3ccccc3)C2=O)cc1,/,/,/,4,/,/
COc1ccc(/C=N/NC(=O)c2cccnc2)cc1CSc1ccccn1,-2,65*,/,12,/,1
O=[N+]([O-])c1cc([N+](=O)[O-])c(Oc2cncc(Cl)c2)cc1NC1CCCCCCC1,/,/,/,-4,/,/
CC1c2[nH]c3ccccc3c2CCN1C(=O)Nc1ccccc1 (centres undefined),6,5,11,12,43*,-5
Cc1cc(=O)oc2cc(OCCCC[n+]3ccccc3)ccc12,-1,0,/,-6,/,-2
O=C(OCc1ccccc1)N1CCCC1/C=C/CN1CCOCC1 (centres undefined),2,-1,63*,1,2,0
Cc1ccc(-c2cc(C(=O)Nc3cc(C)on3)c3ccccc3n2)cc1,0,-1,2,8,2,-1
CCOC(=O)c1nc(S(C)(=O)=O)ncc1Cl,-4,-3,-2,-2,2,-2
CCCCCC(=O)c1c(C)[nH]c(C(=O)OCC)c1C,1,-2,-20,1,3,-3
COc1ccc(C(NC(C)=O)c2cc(Cl)c3cccnc3c2O)cc1OC (centres undefined),10,2,50*,-4,7,4
O=C(c1ccccn1)N(Cc1ccco1)C1(C(=O)NC2CCCC2)CCCCC1,45*,/,9,0,2,6
O=c1[nH]cnc2c1ncn2[C@@H]1O[C@H](CO)[C@@H](O)[C@H]1O,0,/,11,-4,4,-3
Cc1cc(C)c2c(N)c3cccc(C)c3nc2n1,19,-3,27,16,13*,13
COc1ccccc1N1CCN(C(=O)c2ccc(Cl)c(S(=O)(=O)NCc3ccco3)c2)CC1,7,129*,19,7,50*,-1
CCOC(=O)c1c(C)c(C(=O)Nc2cc(F)ccc2F)c(C)n1C,1,38,-5,0,13*,0
CCC(C)NC(=S)Nc1ccccc1 (centres undefined),-2,0,/,0,/,2
S=C(Nc1cccc(Cl)c1Cl)N1CCC2(CC1)OCCO2,30*,-2,-10,5,1,3
CC1CCc2sc3ncnc(N4CCN(C)CC4)c3c2C1 (centres undefined),/,/,/,0,/,/
Cc1ccc(O)c(C(=O)c2cnc3c(c2)c(C)nn3C)c1,/,/,/,0,/,/
COC(=O)c1ccc(Oc2cc(C)nc(SC)n2)cc1,5,8,86*,7,51*,1
CCOC(=O)c1c(C)nc2sc(C(N)=O)c(N)c2c1-c1ccc(OC)cc1,-1,-5,64*,0,1,-4
CCOc1ccc(-c2cc(CCCC(=O)Nc3cccc(OC)c3)no2)cc1,0,100*,80*,4,23*,-4
Cc1nn(C(C)C(=O)NCCCN2CCCC2)c(=O)c2nn(-c3ccccc3)c(C)c12 (centres undefined),/,/,/,3,/,/
